Env fusion inh: inhibitors of HIV-1 Env-driven cell-cell fusion, primary screen, HeLa-JRFL effector, CEM21 target cells, luciferase. inhibition, % at 12.3 µM. 360,000 tested, 1.1% active. AID 651610, 2012;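 active = mean replicate inhibition score of at least 50 and every replicate individually at or above 50; inconclusive = only one of the two criteria met; inactive = mean below 50 and not all replicates reaching 50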;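 also: 0% = plate neutral controls and 100% = maraviroc near 300 nM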
E-selectin induc: E-selectin induction in HUVECs, primary screen, imaging, HUVEC, immunofluorescence imaging, single point; P16581; 260,000 tested, 0.37% active; normalized: neutral wells 0, TNF-alpha wells 100; activation, % at 7.58 µM;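 active = mean E-selectin-positive cell signal at least 10% of the positive control, reached in at least 60% of replicates, without over 20% cell loss; inconclusive = no rule given, readout overlaps actives, possibly toxicity-flagged; inactive = the rest, including those meeting only one limit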
Target sequence (P16581 whole entry, looked up): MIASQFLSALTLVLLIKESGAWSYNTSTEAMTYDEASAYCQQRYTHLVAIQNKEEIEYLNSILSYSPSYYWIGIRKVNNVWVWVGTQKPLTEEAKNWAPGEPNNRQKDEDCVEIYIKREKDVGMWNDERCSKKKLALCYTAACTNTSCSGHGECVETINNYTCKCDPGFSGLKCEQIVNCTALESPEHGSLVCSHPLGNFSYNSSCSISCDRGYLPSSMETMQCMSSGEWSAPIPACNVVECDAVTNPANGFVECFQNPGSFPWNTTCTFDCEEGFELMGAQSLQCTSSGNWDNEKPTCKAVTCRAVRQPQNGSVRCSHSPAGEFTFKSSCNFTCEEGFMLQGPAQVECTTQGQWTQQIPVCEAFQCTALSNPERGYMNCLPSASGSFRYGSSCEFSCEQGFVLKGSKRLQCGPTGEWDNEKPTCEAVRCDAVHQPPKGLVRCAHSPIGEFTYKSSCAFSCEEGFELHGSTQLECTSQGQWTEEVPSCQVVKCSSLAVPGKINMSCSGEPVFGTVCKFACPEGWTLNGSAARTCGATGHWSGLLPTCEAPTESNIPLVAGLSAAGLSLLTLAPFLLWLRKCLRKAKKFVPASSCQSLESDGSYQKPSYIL
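material = human umbilical vein endothelial cells (HUVEC), E-selectin induction | quantity = 3,000 cells/well | medium = EGM-2 growth medium on 0.1% gelatin-coated wells | technique = immunofluorescence imaging | read-out basis = % PE-positive cells | control set = TNF-alpha positive control, DMSO neutral control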
FGF22 binding: binders of human FGF22 protein, primary screen, FGF22 synaptogenesis inhibitor project, biophysical, thermal shift, single point; Fibroblast growth factor 22 (Homo sapiens), Q9HCT0; activity (Tm shift, normalised), % at 9.99 µM; 340,000 tested, 1.5% active; AID 651658, 2012; recombinant FGF22 thermal shift, SYPRO orange fluorescence; percent of sucrose octasulfate shift, DMSO zero;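 active = mean Tm shift, scaled 0 neutral to 100 positive control, at about 1.3% or above, every replicate too, limit read from the data; inconclusive = no clear call, values can overlap the other calls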
S100A4 inh HTS: inhibitors of S100A4-myosin IIA peptide binding, primary screen, biochemical, fluorescence polarization, TAMRA-MyoIIA peptide; inhibition, % at 10.7 µM; 360,000 tested, 0.14% active; Protein S100-A4 (Homo sapiens), P26447;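 active = mean inhibition of at least 70% across replicates, with every replicate also reaching that level; inconclusive = mean inhibition reaches 70% but some replicates fall short; inactive = mean inhibition below 70%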
Target sequence (P26447 whole entry, looked up): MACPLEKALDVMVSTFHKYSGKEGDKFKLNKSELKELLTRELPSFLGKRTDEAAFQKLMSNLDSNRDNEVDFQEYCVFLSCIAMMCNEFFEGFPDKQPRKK
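assay system = human S100A4 monomer with TAMRA-labelled myosin IIA peptide | also added = labelled myosin peptide probe, 5 nM | incubation = 5 min between mix addition and reading | control set = DMSO and TFP controls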
CFTR F508del cor: F508del CFTR correction, initial screen, CFBE line, single point. 350,000 tested, 0.36% active. CFBE cells, YFP halide quenching; stimulated with forskolin plus potentiator P3; % fluorescence drop versus neutral controls. activity (quench increase), % at 7.58 µM;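 active = mean added fluorescence quench of at least 8% versus neutral control, with both replicates also reaching 8%; inconclusive = only one of the mean or replicate conditions met; inactive = mean below 8% and not both replicates reaching 8%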;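 also: cells transiently co-express mutant CFTR-F508del with the halide-sensitive YFP; corrector assay measuring rescue of mutant channel to the surface after 24 h compound exposure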
Numbers without * were called inactive; ? = inconclusive; / = no result shown; [ ] = another dose, or the depositor's remark. An excerpt weighted towards active compounds, which were near 2.7% of everything screened.

SMILES	Env fusion inh	E-selectin induc	FGF22 binding	S100A4 inh HTS	CFTR F508del cor
CN(CC1COc2ccccc2O1)c1nc(-c2cccnc2)nc2ccccc12 (configuration not stated)	64.6*	/	/	/	/
Nc1c(C(=O)OCc2ccccc2)c2nc3ccccc3nc2n1Cc1cccs1	8.9	/	/	/	/
CC1(C)OC(c2ccccc2)=C/C(=C/C=C2C(=O)NC(=S)NC2=O)O1	-4.4	533.1*	0.2	-77.3	16.6*
Cc1cccc(S(=O)(=O)N2[C@@H]3Cn4c(ccc(-c5ccc(F)cc5)c4=O)[C@H]2[C@@H](C(=O)O)[C@@H]3CO)c1	3.6[16.7 µM]	-0.2	/	-0.9	/
Cc1ccccc1-c1ccc([C@@H]2[C@@H](CO)N3CCCCN(C(=O)Cc4ccccn4)C[C@@H]23)cc1	/	-0.2	-0.4	24.7	-2.5
O=C(O)Cn1cc(/C=C2\C(=O)NC(=O)N(c3ccc(Br)cc3)C2=O)c2ccccc21	1.5	-0.4	-0.1	101.4*	3.9
COC(=O)[C@@H]1[C@@H](CO)[C@@H]2Cn3c(ccc(C4=CCCCC4)c3=O)[C@H]1N2CC1CCCCC1	/	-0.5	/	-0.2	1.0
Cc1cccc(-n2c(O)c(/C=C3/C(c4ccccc4)=Nc4ccccc43)c(=O)[nH]c2=O)c1	91.7*	/	-0.1	-9.6	12.1*
CCC(=O)N1[C@@H]2Cn3c(ccc(-c4ccc(F)cc4)c3=O)[C@H]1[C@@H](C(=O)OC)[C@@H]2CO	-4.3[16.7 µM]	-0.4	0.0	1.0	/
COC(=O)[C@@H]1[C@@H](CO)[C@@H]2Cn3c(ccc(C4=CCCC4)c3=O)[C@H]1N2CC1CCCC1	/	-0.3	/	-4.1	1.3
O=C(O)[C@@H]1[C@@H](CO)[C@@H]2Cn3c(ccc(-c4ccncc4)c3=O)[C@H]1N2C(=O)C1CCC1	/	0.0	-0.2	13.6	-0.1
COc1cccc(NC(=O)CN2CC(c3ccccc3)CC2=O)c1 (configuration not stated)	15.5	-0.2	-0.1	0.9	4.0
OC(CNCCc1c[nH]c2ccccc12)C(F)(F)F (configuration not stated)	-54.1	/	/	-0.9	-0.5
CCC(CC)N1CCN(Cc2nc3ccccc3c(=O)n2-c2ccc(F)cc2)CC1	1.5	/	0.1	-14.7	/
COc1ccc(-n2c(C)cc(C(=O)C[N+]34CCN(CC3)CC4)c2C)cc1	2.5	0.0	43.2*	0.2	1.0
COC(=O)[C@@H]1[C@@H](CO)[C@@H]2Cn3c(ccc(-c4ccccc4)c3=O)[C@H]1N2C(=O)c1ccccc1F	/	0.0	/	/	0.3
C=CCC1(CC)C(=O)NC(=S)NC1=O	-2.5	-0.3	0.1	-6.7	-0.3
COC(=O)C1=C(c2cc3ccccc3o2)C[C@@H]2CC[C@H]1N2C(=O)NCc1cccc2ccccc12	100.7*	-0.1	/	/	3.7
COc1cc(CNCCc2c[nH]c3ccccc23)cc(OC)c1	61.0*	0.5	0.0	2.0	-2.2
O=C1NC(=O)C(CCc2ccncc2)(CCc2ccccn2)C(=O)N1c1ccc(Br)cc1 (configuration not stated)	8.3	/	43.1*	-1.2	/
O=C1NC2C(=CC(O)C(O)C2O)c2cc3c(cc21)OCO3 (configuration not stated)	99.8*	-0.4	-0.2	1.6	-2.1
C=CC1CN2CCC1C[C@@H]2CO (some centres not stated)	0.8[16.7 µM]	/	-0.2	-8.9	-1.1
CC(CN1CCOCC1)C(C#N)(c1ccccc1)c1ccccc1 (configuration not stated)	/	-0.3	43.0*	-4.0	-2.1
c1ccc(C2(NC3=NCCO3)CCCCC2)cc1	/	0.4	43.1*	-1.4	2.0
CC(C)Oc1cccc(NC(=O)c2cccn(Cc3ccc4c(c3)OC(F)(F)O4)c2=O)c1	43.1	/	/	/	/
SMILES	Env fusion inh	E-selectin induc	FGF22 binding	S100A4 inh HTS	CFTR F508del cor
C[C@]12CC[C@H]3[C@@H](CC[C@]4(O)C[C@@H](O)CC[C@]34C=O)[C@@]1(O)CC[C@@H]2C1=CC(=O)OC1	-38.9	-0.4	-0.2	1.0	-2.8
C=COCCn1c(C)c(C(C)=O)c2cc(O)ccc21	5.4	56.5*	-0.3	5.1	-1.7
O=C(O)Cc1cnc[nH]1	15.7	-0.1	0.0	-0.5	-1.5
Cc1nc2cc(-c3ccc(Cl)cc3)nn2c(C)c1CCC(=O)N1CCC2(CC1)OCCO2	79.1*	/	/	/	/
CC(CN1CCOCC1)OC(=O)Cc1ccccc1 (configuration not stated)	15.0	/	-0.1	-2.8	3.0
COC(=O)C1=C(c2ccc(OC(F)(F)F)cc2)C[C@@H]2CC[C@H]1N2C(=O)N1CCCC1	58.3*	-0.2	0.3	1.1	1.5
O=C(Cc1ccccn1)N1CCCCN2[C@@H](CO)[C@H](c3ccc(-c4ccccc4F)cc3)[C@@H]2C1	/	-0.2	-0.2	10.4	0.1
O=C1NC2C(O)C(O)C(O)C(O)C2c2cc3c(c(O)c21)OCO3 (configuration not stated)	118.7*	9.9	0.0	3.9	-1.0
CC[C@H]1C=C(C(=O)N[C@@]2(C(=O)O)C[C@H]2CC)[C@H]2CCC(=O)[C@H]2C1	-4.3[16.7 µM]	/	-0.3	-23.2	-1.2
COC(=O)[C@@H]1[C@@H](CO)[C@@H]2Cn3c(ccc(-c4cccc(F)c4)c3=O)[C@H]1N2Cc1ccccc1	/	0.0	-0.1	2.4	2.2
CC(=O)OCC12CC(OC(=O)CC(C)C)C(C)=CC1OC1C(O)C(OC(C)=O)C2(C)C12CO2 (configuration not stated)	67.2*	-1.4	-0.3	4.9	-4.8
O=C1CN=C(c2ccccc2)c2ccccc2N1Cc1ccc(C(F)(F)F)cc1	76.1*	/	/	/	/
CCCNC(=O)[C@@H]1[C@@H](CO)[C@@H]2Cn3c(cccc3=O)[C@@H]2N1C	2.4[16.7 µM]	0.2	0.1	5.1	/
COc1ccc(C[C@H]2NC[C@H](O)[C@H]2OC(C)=O)cc1	-0.3	-2.1	0.0	-3.4	-11.5
CCCC#Cc1ccc([C@H]2[C@H]3CN(C(=O)Cc4ccccn4)CCCCN3[C@H]2CO)cc1	/	-0.2	-0.2	5.6	-2.6
CCCNC(=O)[C@@H]1[C@@H](CO)[C@@H]2Cn3c(cccc3=O)[C@@H]2N1CC	/	-0.2	/	0.9	-0.9
C=C(C)CC1(CC)C(=O)NC(=S)NC1=O	13.1	0.4	44.2*	-0.2	-2.5
O=C(Nc1ccc(C(F)(F)F)cc1)c1cccn(Cc2ccc3c(c2)OC(F)(F)O3)c1=O	106.2*	/	/	/	/

Source: PubChem BioAssay (Broad Institute)
